Assay outcomes (PubChem)
An excerpt weighted towards active compounds, which were near 3.1% of everything screened.
SENP8 block-1: human SENP8 protease inhibitors, primary screen, biochemical, fluorescence, Nedd8 protein substrate, uHTS. 360,000 compounds, 0.64% hits. Sentrin-specific protease 8 (Homo sapiens), Q96LD8. inhibition, % at 20 µM. recombinant SENP8; in the data active = inhibition mostly above about 40%, no sharp cut-off; inactive = mostly below about 27%
Target sequence (Q96LD8 whole entry, looked up): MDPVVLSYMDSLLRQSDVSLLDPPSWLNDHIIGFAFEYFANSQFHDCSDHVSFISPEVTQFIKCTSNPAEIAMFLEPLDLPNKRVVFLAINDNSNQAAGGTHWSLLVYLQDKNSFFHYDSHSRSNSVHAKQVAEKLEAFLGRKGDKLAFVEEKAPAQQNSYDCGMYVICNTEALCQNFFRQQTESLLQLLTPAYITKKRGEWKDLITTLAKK
SENP8 block-2: SENP8 protease inhibitors, primary screen, biochemical, luminescence | 330,000 compounds, 1.2% hits | purified SENP8, Z-RLRGG-aminoluciferin cleavage | AID 2540, 2010 | inhibition, % at 10 µM | Sentrin-specific protease 8 (Homo sapiens), Q96LD8; in the data active = inhibition above about 50%
Apaf1 inhib: inhibitors of human Apaf-1 apoptosome, primary screen, biochemical, DEVD-Rh110 fluorescence, uHTS; AID 489030, 2010; 330,000 compounds, 0.71% hits; reconstituted apoptosome caspase-3 activity; inhibition, % at 20 µM; Apoptotic protease-activating factor 1 (Homo sapiens), O14727; active = inhibition of at least 40% at 20 µM
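System: Apoptosome proteins | Medium: Hepes pH 7.5 with detergent and BSA | Also added: Cytochrome c trigger plus (Z-DEVD)2-Rh110 caspase-3 substrate | Incubation: 30 min compound preincubation, 50 min activation, room temperature | Detection: Rhodamine 110 fluorescence at Ex 480/Em 540 nm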
SENP6 block: SENP6 protease inhibitors, primary screen, biochemical, luminescence, uHTS. Sentrin-specific protease 6 (Homo sapiens), Q9GZR1. Recombinant SENP6 catalytic domain, aminoluciferin luminescence. inhibition, % at 10 µM. 330,000 compounds, 1.8% hits. AID 2599, 2010;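 active = inhibition above about 50% at the single tested dose, limit read from the data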
SENP7 inh: SENP7 protease inhibitors, primary screen, biochemical, luminescence, uHTS; 330,000 compounds, 1.5% hits; recombinant SENP7, Z-RLRGG-aminoluciferin luminescence, 40 min; inhibition, % at 5 µM;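 active = inhibition above about 50% at the single test dose, limit read from the data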
UBC13 inh: UBC13 polyubiquitin chain formation inhibitors, primary screen, biochemical, TR-FRET, uHTS | 330,000 compounds, 0.47% hits | AID 485273, 2010 | Ubiquitin-conjugating enzyme E2 N (Homo sapiens), P61088 | inhibition, % at 20 µM; in the data active = inhibition above about 45%, passing the limit was not always enough
Target sequence (P61088 whole entry, looked up): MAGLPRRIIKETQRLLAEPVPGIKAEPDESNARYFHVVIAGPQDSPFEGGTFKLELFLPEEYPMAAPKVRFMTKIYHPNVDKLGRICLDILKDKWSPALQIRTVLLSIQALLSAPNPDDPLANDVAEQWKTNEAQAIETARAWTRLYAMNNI
Numbers stand for hits.

How did c1ccc(OCC2CO2)cc1 (stereo not drawn) do in these assays?
SENP8 block-1: inactive; SENP8 block-2: inactive; Apaf1 inhib: inactive; SENP6 block: inactive; SENP7 inh: inactive; UBC13 inh: inactive

Results for CN1C(=O)C(=Cc2ccc(N3CCOCC3)c([N+](=O)[O-])c2)C(=O)N(C)C1=O ?
SENP8 block-2: inactive; Apaf1 inhib: inactive; SENP6 block: inactive; SENP7 inh: inactive; UBC13 inh: inactive

What do the screens show for `O=[N+]([O-])c1ccc(N(CCO)CCO)c2c1no[n+]2[O-]`?
SENP8 block-1: 51

How did COc1ccc(-n2nnnc2C(CCSC)N2CCC(n3c(=O)[nH]c4ccccc43)CC2)cc1 (stereo not drawn) do in these assays?
SENP8 block-1: inactive

What do the screens show for `CC1c2ccccc2-n2nncc2CN1C` (stereo not drawn)?
SENP8 block-1: inactive

Results for COc1ccc(N2C(=O)NC(=O)/C(=C\c3ccc([N+](=O)[O-])s3)C2=O)cc1 ?
SENP8 block-1: 44; SENP8 block-2: inactive; Apaf1 inhib: inactive; SENP6 block: inactive; SENP7 inh: inactive; UBC13 inh: inactive

What do the screens show for `CCC1CN1P(=O)(c1ccccc1)N1CC1CC` (stereo not drawn)?
SENP8 block-1: inactive

What do the screens show for `CCOC(=O)c1cc2ccccc2n1C1CCN(Cc2ccccc2)CC1`?
SENP8 block-1: inactive

How did CN1CCN(c2ccc([N+](=O)[O-])c3no[n+]([O-])c23)CC1 do in these assays?
SENP8 block-1: 69

What do the screens show for `CCOC(=O)[C@]12Cc3cc(Cl)ccc3[C@H]1N(C1CCCCC1)C(=O)c1cc(OC)ccc12`?
SENP8 block-1: inactive

What do the screens show for `CN1/C(=C\C=C\C2=[N+](C)c3ccc4ccccc4c3C2(C)C)C(C)(C)c2ccccc21`?
SENP8 block-2: inactive; Apaf1 inhib: 89.5; SENP6 block: 58.9; SENP7 inh: inactive; UBC13 inh: inactive

How did COC(=O)C1=C(C(=O)OC)SC2(S1)C(C(=O)OC)=C(C(=O)OC)Sc1c2ssc1=O do in these assays?
SENP8 block-1: 43

What do the screens show for `COc1ccc(-n2nnnc2C(CCSC)N2CCC3(CC2)C(=O)NCN3c2ccccc2)cc1` (stereo not drawn)?
SENP8 block-1: inactive

How did CC(C)C[C@H]1C(=O)N2CCC[C@H]2[C@]2(O)O[C@](NC(=O)[C@@H]3C=C4c5cccc6[nH]cc(c56)C[C@H]4N(C)C3)(C(C)C)C(=O)N12 do in these assays?
SENP8 block-1: inactive; SENP8 block-2: inactive; Apaf1 inhib: 91.1; SENP6 block: 51.1; SENP7 inh: inactive; UBC13 inh: inactive

Results for COc1ccc(N2C(=O)NC(=O)/C(=C/c3ccc([N+](=O)[O-])s3)C2=O)cc1 ?
SENP8 block-1: 69; SENP8 block-2: inactive; Apaf1 inhib: inactive; SENP6 block: inactive; SENP7 inh: inactive; UBC13 inh: inactive

What do the screens show for `Cc1cc(C=C2C(=O)N(C)C(=S)N(C)C2=O)c(C)n1C1CCCCC1`?
SENP8 block-1: 41; SENP8 block-2: inactive; Apaf1 inhib: inactive; SENP6 block: inactive; SENP7 inh: inactive; UBC13 inh: inactive

How did O=C1CCCN1C(=O)c1cncc(Br)c1 do in these assays?
SENP8 block-1: inactive; SENP8 block-2: inactive; Apaf1 inhib: inactive; SENP6 block: inactive; SENP7 inh: inactive; UBC13 inh: inactive

What do the screens show for `Clc1ccc(CO/N=C(\Cn2ccnc2)c2ccc(Cl)cc2Cl)c(Cl)c1`?
SENP8 block-2: inactive; Apaf1 inhib: inactive; SENP6 block: inactive; SENP7 inh: inactive; UBC13 inh: 51

How did C=CCN1C(=O)NC(=O)/C(=C/c2c(CCN(C)C(=O)c3ccccc3)cc3c(c2OC)OCO3)C1=O do in these assays?
SENP8 block-1: 54; SENP8 block-2: inactive; Apaf1 inhib: inactive; SENP6 block: inactive; SENP7 inh: inactive; UBC13 inh: inactive

How did COCCCNC(=O)c1c(N)n(Cc2ccco2)c2nc3ccccc3nc12 do in these assays?
SENP8 block-1: inactive; SENP8 block-2: inactive; Apaf1 inhib: inactive; SENP6 block: inactive; SENP7 inh: inactive; UBC13 inh: inactive

Results for CCOC(=O)[C@]12Cc3c(cc(OC)c(OC)c3OC)[C@H]1N(C1CCCCC1)C(=O)c1ccccc12 ?
SENP8 block-1: inactive

Results for O=C1NC(=S)N(c2ccc(F)cc2)C(=O)/C1=C/c1ccco1 ?
SENP8 block-2: inactive; Apaf1 inhib: 70.3; SENP6 block: inactive; SENP7 inh: inactive; UBC13 inh: inconclusive

How did N#CC(C#N)=NNc1ccc(S(N)(=O)=O)cc1 do in these assays?
SENP8 block-1: 43.5; SENP8 block-2: inactive; Apaf1 inhib: inactive; SENP6 block: inactive; SENP7 inh: inactive; UBC13 inh: inactive

Results for CCOC(=O)[C@]12Cc3cc(C)ccc3[C@H]1N(C1CCCCC1)C(=O)c1ccccc12 ?
SENP8 block-1: inactive

Results for O=C(O)CC1OCC=C2CN3CCC45C6=CC(=O)C(=O)C([N+](=O)[O-])=C6NC4C1C2CC35 (stereo not drawn) ?
SENP8 block-1: 112

Results for CN1/C(=C\C=C2C(=O)NC(=O)NC2=O)C(C)(C)c2ccccc21 ?
SENP8 block-1: inactive; SENP8 block-2: inactive; Apaf1 inhib: inactive; SENP6 block: inactive; SENP7 inh: inactive; UBC13 inh: inactive

What do the screens show for `O=C1CC=C2C3CC4N(CCC45c4cc(O)c(O)cc4N1C25)CC3=CCBr` (stereo not drawn)?
SENP8 block-1: 59.3

Results for COc1ccc(C(=O)OCC2CN2c2cccc([N+](=O)[O-])c2)cc1 (stereo not drawn) ?
SENP8 block-1: inactive

Results for COc1ccc(OC)c(N2C(=O)/C(=C/c3ccco3)C(=O)NC2=S)c1 ?
SENP8 block-2: inactive; Apaf1 inhib: 72.6; SENP6 block: inactive; SENP7 inh: inactive; UBC13 inh: inconclusive

How did Cc1cccc(C)c1-n1nnnc1C(c1cccs1)N1CCC2(CC1)C(=O)NCN2c1ccccc1 (stereo not drawn) do in these assays?
SENP8 block-1: inactive

What do the screens show for `COCC(C)OC(=O)c1c(N)n(Cc2ccco2)c2nc3ccccc3nc12` (stereo not drawn)?
SENP8 block-1: inactive; SENP8 block-2: inactive; Apaf1 inhib: 61; SENP6 block: inactive; SENP7 inh: inactive; UBC13 inh: inactive

Results for COC(=O)C1=C(c2cccc(OCc3ccccc3)c2)C[C@@H]2CC[C@H]1N2C(=O)NCc1cc(C)oc1C(F)(F)F ?
SENP8 block-1: inactive; SENP8 block-2: inactive; Apaf1 inhib: inactive; SENP6 block: inactive; SENP7 inh: inactive; UBC13 inh: inactive

What do the screens show for `O=C(O)CC1OCC=C2CN3CCC45c6ccccc6NC4C1C2CC35` (stereo not drawn)?
SENP8 block-1: inactive; SENP8 block-2: inactive; Apaf1 inhib: inactive; SENP6 block: inactive; SENP7 inh: inactive; UBC13 inh: inactive

Results for CCCCCCn1c(N)c(C(=O)NCCN2CCOCC2)c2nc3ccccc3nc21 ?
SENP8 block-1: inactive; SENP8 block-2: inactive; Apaf1 inhib: 52; SENP6 block: inactive; SENP7 inh: inactive; UBC13 inh: inactive
